Results: ChEMBL document CHEMBL4308827 (J Med Chem, 2018)
Active and inactive are the calls of the source. No cut-off for these calls is given here.

Columns and labels:
[1] = molecular target: Metabotropic glutamate receptor 5 (Homo sapiens) (UniProt P41594); experiment: Antagonist activity at human mGlu5 receptor expressed in HEK293 cells by calcium assay; assay type: functional, cell-based
[2] = molecular target: T1, Metabotropic glutamate receptor 2 (Homo sapiens, UniProt Q14416); experiment: Displacement of [3H]JNJ-46281222 from human mGlu2 receptor expressed in CHOK1 cell membranes assessed as association rate constant after 1 hr in presence of glutamate by microbeta scintillation counting method
[3] = molecular target: Metabotropic glutamate receptor 8 (Homo sapiens) (UniProt O00222); experiment: Agonist activity at human mGlu8 receptor expressed in HEK293 cells by calcium assay; assay type: functional, cell-based
[4] = molecular target: T1, Metabotropic glutamate receptor 2; experiment: (§1) Positive allosteric modulation of human mGlu2 receptor expressed in CHOK1 cell membranes assessed as increase in glutamate-induced [35S]GTPgammaS binding preincubated for 30 mins followed by [35S]GTPgammaS addition and measured after 90 mins by scintillation spectrometry method; assay type: functional
Target sequence in this assay (Q14416 whole entry): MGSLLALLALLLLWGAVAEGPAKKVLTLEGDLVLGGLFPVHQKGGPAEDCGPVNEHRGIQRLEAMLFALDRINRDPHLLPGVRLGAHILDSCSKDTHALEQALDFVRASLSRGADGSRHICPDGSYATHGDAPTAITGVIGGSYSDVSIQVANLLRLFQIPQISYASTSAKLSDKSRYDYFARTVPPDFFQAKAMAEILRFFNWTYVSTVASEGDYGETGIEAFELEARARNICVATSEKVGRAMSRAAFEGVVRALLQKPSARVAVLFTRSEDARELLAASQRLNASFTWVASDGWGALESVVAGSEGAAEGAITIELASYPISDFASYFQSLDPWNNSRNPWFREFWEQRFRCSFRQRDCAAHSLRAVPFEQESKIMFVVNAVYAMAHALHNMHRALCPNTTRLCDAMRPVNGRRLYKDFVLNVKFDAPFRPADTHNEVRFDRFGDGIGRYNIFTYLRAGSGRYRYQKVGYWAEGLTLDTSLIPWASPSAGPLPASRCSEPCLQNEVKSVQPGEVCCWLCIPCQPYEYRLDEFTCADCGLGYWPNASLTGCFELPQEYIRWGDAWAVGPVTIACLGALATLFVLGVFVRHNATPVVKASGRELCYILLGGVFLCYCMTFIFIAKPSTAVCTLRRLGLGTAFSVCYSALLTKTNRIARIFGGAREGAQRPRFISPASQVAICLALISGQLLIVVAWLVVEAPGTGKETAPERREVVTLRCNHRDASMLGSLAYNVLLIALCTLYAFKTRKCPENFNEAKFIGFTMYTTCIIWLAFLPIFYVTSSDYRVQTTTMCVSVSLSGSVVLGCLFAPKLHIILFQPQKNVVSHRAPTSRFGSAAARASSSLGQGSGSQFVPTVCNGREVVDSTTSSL

[5] = molecular target: T1, Metabotropic glutamate receptor 2; experiment: Displacement of [3H]JNJ-46281222 from human mGlu2 receptor expressed in CHOK1 cell membranes preincubated for 3 hrs followed by [3H]JNJ-46281222 addition and measured after 1 hr by microbeta scintillation counting method
Target sequence in this assay (Q14416 whole entry): as above

[6] = molecular target: T1, Metabotropic glutamate receptor 2; experiment: Displacement of [3H]JNJ-46281222 from human mGlu2 receptor expressed in CHOK1 cell membranes assessed as residence time after 1 hr in presence of glutamate by microbeta scintillation counting method
[7] = molecular target: Metabotropic glutamate receptor 3 (Homo sapiens) (UniProt Q14832); experiment: Agonist activity at human mGlu3 receptor expressed in HEK293 cells by calcium assay; assay type: functional, cell-based
[8] = molecular target: Metabotropic glutamate receptor 3 (Homo sapiens) (UniProt Q14832); experiment: Positive allosteric modulation of human mGlu3 receptor expressed in HEK293 cells by calcium assay; assay type: functional, cell-based
[9] = molecular target: Metabotropic glutamate receptor 1 (Homo sapiens) (UniProt Q13255); experiment: Agonist activity at human mGlu1 receptor expressed in HEK293 cells by calcium assay; assay type: functional, cell-based
[10] = molecular target: Metabotropic glutamate receptor 5 (Homo sapiens) (UniProt P41594); experiment: Agonist activity at human mGlu5 receptor expressed in HEK293 cells by calcium assay; assay type: functional, cell-based
[11] = molecular target: Metabotropic glutamate receptor 1 (Homo sapiens) (UniProt Q13255); experiment: Positive allosteric modulation of human mGlu1 receptor expressed in HEK293 cells by calcium assay; assay type: functional, cell-based
[12] = molecular target: T1, Metabotropic glutamate receptor 2; experiment: Irreversible displacement of [3H]JNJ-46281222 from human mGlu2 receptor expressed in CHOK1 cell membranes at 10 times IC50 preincubated for 1 hr in presence of glutamate followed by compound washout and [3H]JNJ-46281222 addition measured after 1 hr by microbeta scintillation counting method
[13] = molecular target: T1, Metabotropic glutamate receptor 2; experiment: Displacement of [3H]JNJ-46281222 from human mGlu2 receptor expressed in CHOK1 cell membranes assessed as dissociation rate constant after 1 hr in presence of glutamate by microbeta scintillation counting method
[14] = molecular target: T1, Metabotropic glutamate receptor 2; experiment: Displacement of [3H]JNJ-46281222 from human mGlu2 receptor expressed in CHOK1 cell membranes after 1 hr by microbeta scintillation counting method
Target sequence in this assay (Q14416 whole entry): as above

[15] = molecular target: Metabotropic glutamate receptor 3 (Homo sapiens) (UniProt Q14832); experiment: Antagonist activity at human mGlu3 receptor expressed in HEK293 cells by calcium assay; assay type: functional, cell-based
[16] = molecular target: Metabotropic glutamate receptor 5 (Homo sapiens) (UniProt P41594); experiment: Positive allosteric modulation of human mGlu5 receptor expressed in HEK293 cells by calcium assay; assay type: functional, cell-based
[17] = molecular target: Metabotropic glutamate receptor 1 (Homo sapiens) (UniProt Q13255); experiment: Antagonist activity at human mGlu1 receptor expressed in HEK293 cells by calcium assay; assay type: functional, cell-based
[18] = molecular target: Metabotropic glutamate receptor 8 (Homo sapiens) (UniProt O00222); experiment: Antagonist activity at human mGlu8 receptor expressed in HEK293 cells by calcium assay; assay type: functional, cell-based
Homo sapiens [19] = species: Homo sapiens; experiment: Displacement of [3H]JNJ-46281222 from human mGlu2 C7957.33x34A mutant receptor transiently expressed in CHOK1 cell membranes at 10 times IC50 after 1 hr by liquid scintillation counting method
Homo sapiens [20] = species: Homo sapiens; experiment: Displacement of [3H]JNJ-46281222 from human mGlu2 R6353.32x32A mutant receptor transiently expressed in CHOK1 cell membranes at 10 times IC50 after 1 hr by liquid scintillation counting method
[21] = molecular target: T1, Metabotropic glutamate receptor 2; experiment: Positive allosteric modulation of human mGlu2 receptor expressed in CHOK1 cell membranes assessed as increase in glutamate-induced [35S]GTPgammaS binding preincubated for 3 hrs followed by [35S]GTPgammaS addition and measured after 1 hr by scintillation spectrometry method; assay type: functional
Target sequence in this assay (Q14416 whole entry): as above

[22] = molecular target: T1, Metabotropic glutamate receptor 2; experiment: as §1, with “binding at 10 times IC50 test compound added before washing steps” for “binding”, “30” for “90”; assay type: functional
Homo sapiens [23] = species: Homo sapiens; experiment: Displacement of [3H]JNJ-46281222 from human mGlu2 T7917.29x30A mutant receptor transiently expressed in CHOK1 cell membranes preincubated for 3 hrs followed by [3H]JNJ-46281222 addition and measured after 1 hr by liquid scintillation counting method
[24] = molecular target: T1, Metabotropic glutamate receptor 2; experiment: Irreversible positive allosteric modulation of human mGlu2 receptor expressed in CHOK1 cell membranes assessed as increase in glutamate-induced [35S]GTPgammaS binding at 10 times IC50 preincubated for 30 mins followed by compound washout and subsequent [35S]GTPgammaS addition and measured after 30 mins by scintillation spectrometry method; assay type: functional
[25] = molecular target: T1, Metabotropic glutamate receptor 2; experiment: Displacement of [3H]JNJ-46281222 from human mGlu2 receptor expressed in CHOK1 cell membranes at IC50 after 1 hr in presence of glutamate by microbeta scintillation counting method
[26] = tested on: Metabotropic glutamate receptor 2 (Homo sapiens), Q14416 [R720A]; experiment: Displacement of [3H]JNJ-46281222 from human mGlu2 R720A mutant receptor transiently expressed in CHOK1 cell membranes at 10 times IC50 after 1 hr by liquid scintillation counting method
[27] = Displacement of [3H]JNJ-46281222 from human mGlu2 T7917.29x30A mutant receptor transiently expressed in CHOK1 cell membranes after 1 hr by liquid scintillation counting method
[28] = molecular target: T1, Metabotropic glutamate receptor 2; experiment: Positive allosteric modulation of human mGlu2 receptor expressed in CHOK1 cell membranes assessed as increase in glutamate-induced [35S]GTPgammaS binding measured after 1 hr by scintillation spectrometry method; assay type: functional
Target sequence in this assay (Q14416 whole entry): as above

[29] = tested on: Metabotropic glutamate receptor 2 (Homo sapiens), Q14416 [Y787A]; experiment: Displacement of [3H]JNJ-46281222 from human mGlu2 Y787A mutant receptor transiently expressed in CHOK1 cell membranes at 10 times IC50 after 1 hr by liquid scintillation counting method
[30] = molecular target: T1, Metabotropic glutamate receptor 2; experiment: Ratio of EC50 for positive allosteric modulation of human mGlu2 receptor expressed in CHOK1 cell membranes assessed as increase in glutamate-induced [35S]GTPgammaS binding co-incubated with [35S]GTPgammaS to EC50 for positive allosteric modulation of human mGlu2 receptor expressed in CHOK1 cell …; assay type: functional
[31] = molecular target: T1, Metabotropic glutamate receptor 2; experiment: Ratio of Ki for human mGlu2 receptor expressed in CHOK1 cell membranes without preincubation to Ki for human mGlu2 receptor expressed in CHOK1 cell membranes preincubated for 3 hrs; assay type: cell-based
Summary of the method: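 CHO-K1 membranes stably expressing hmGlu2 (butyrate-induced, 15 µg) were pre-coupled to WGA SPA beads. […] Nonspecific binding was defined with 10 µM JNJ-40068782. Mean of ≥3 experiments in duplicate.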

[32] = molecular target: T1, Metabotropic glutamate receptor 2; experiment: Displacement of [3H]JNJ-46281222 from human mGlu2 receptor transiently expressed in CHOK1 cell membranes after 1 hr by liquid scintillation counting method
Target sequence in this assay (Q14416 whole entry): as above

Chain of Metabotropic glutamate receptor 1 (Homo sapiens) (Q13255 19-1194 limits assumed): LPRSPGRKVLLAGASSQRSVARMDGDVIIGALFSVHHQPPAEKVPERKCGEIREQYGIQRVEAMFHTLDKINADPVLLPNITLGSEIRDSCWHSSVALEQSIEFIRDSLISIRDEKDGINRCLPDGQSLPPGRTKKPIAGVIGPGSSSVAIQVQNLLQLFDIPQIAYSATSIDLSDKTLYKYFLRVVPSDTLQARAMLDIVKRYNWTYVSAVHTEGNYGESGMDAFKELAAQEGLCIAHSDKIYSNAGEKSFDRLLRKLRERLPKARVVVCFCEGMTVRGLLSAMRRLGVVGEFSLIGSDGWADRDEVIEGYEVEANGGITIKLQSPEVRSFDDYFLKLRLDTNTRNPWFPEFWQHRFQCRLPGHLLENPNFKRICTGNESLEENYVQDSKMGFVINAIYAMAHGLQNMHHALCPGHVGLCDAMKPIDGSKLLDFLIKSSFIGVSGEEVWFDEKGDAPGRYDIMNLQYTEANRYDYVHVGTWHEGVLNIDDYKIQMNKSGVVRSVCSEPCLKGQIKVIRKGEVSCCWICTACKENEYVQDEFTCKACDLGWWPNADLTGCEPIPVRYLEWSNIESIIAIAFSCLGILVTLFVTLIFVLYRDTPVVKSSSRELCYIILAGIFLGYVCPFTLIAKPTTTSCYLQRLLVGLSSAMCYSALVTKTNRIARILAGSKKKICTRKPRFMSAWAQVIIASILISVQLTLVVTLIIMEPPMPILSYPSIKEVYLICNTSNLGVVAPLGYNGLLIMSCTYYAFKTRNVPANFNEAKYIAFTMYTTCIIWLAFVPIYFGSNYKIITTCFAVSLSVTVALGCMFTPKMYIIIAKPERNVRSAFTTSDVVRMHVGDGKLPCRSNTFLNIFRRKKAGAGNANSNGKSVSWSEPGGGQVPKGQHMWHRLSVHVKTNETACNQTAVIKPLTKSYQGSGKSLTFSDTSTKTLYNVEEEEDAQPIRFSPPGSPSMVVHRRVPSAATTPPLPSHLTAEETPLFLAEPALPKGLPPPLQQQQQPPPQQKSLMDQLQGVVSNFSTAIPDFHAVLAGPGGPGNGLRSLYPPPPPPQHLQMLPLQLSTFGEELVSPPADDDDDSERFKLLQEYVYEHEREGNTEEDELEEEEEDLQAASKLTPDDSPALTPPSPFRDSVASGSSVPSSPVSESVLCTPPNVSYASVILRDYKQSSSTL
Chain of Metabotropic glutamate receptor 5 (Homo sapiens) (P41594 21-1212 limits assumed): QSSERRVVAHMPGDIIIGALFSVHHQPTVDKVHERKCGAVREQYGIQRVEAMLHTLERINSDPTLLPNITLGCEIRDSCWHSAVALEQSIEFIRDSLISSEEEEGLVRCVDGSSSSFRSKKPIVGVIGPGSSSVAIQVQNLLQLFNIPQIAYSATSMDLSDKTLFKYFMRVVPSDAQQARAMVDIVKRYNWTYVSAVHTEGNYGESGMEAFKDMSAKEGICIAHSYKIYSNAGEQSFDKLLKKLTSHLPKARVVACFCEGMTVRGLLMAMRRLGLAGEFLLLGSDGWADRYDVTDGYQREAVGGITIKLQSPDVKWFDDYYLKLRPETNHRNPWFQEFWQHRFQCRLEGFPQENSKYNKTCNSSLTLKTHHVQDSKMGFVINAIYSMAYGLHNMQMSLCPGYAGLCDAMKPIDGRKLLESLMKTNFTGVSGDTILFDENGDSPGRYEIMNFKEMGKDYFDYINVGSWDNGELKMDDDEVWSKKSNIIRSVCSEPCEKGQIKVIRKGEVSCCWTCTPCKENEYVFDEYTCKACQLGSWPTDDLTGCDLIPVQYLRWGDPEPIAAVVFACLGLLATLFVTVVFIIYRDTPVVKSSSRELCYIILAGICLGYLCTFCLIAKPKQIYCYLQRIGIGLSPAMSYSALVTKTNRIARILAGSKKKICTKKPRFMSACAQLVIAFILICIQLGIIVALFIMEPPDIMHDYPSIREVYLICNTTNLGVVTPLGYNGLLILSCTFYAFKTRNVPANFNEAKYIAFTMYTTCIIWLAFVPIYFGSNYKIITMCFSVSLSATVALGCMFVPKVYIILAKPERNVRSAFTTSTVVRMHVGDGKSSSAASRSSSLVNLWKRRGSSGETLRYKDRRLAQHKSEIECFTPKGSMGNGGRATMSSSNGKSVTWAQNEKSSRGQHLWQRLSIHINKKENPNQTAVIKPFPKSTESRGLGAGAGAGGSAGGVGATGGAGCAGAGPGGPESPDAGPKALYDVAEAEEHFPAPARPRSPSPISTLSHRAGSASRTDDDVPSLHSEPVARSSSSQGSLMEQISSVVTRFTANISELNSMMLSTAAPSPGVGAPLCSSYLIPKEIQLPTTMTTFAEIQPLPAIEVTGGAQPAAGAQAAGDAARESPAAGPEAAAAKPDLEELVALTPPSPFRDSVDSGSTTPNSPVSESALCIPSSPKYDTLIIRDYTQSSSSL
Chain of Metabotropic glutamate receptor 3 (Homo sapiens) (Q14832 23-879 limits assumed): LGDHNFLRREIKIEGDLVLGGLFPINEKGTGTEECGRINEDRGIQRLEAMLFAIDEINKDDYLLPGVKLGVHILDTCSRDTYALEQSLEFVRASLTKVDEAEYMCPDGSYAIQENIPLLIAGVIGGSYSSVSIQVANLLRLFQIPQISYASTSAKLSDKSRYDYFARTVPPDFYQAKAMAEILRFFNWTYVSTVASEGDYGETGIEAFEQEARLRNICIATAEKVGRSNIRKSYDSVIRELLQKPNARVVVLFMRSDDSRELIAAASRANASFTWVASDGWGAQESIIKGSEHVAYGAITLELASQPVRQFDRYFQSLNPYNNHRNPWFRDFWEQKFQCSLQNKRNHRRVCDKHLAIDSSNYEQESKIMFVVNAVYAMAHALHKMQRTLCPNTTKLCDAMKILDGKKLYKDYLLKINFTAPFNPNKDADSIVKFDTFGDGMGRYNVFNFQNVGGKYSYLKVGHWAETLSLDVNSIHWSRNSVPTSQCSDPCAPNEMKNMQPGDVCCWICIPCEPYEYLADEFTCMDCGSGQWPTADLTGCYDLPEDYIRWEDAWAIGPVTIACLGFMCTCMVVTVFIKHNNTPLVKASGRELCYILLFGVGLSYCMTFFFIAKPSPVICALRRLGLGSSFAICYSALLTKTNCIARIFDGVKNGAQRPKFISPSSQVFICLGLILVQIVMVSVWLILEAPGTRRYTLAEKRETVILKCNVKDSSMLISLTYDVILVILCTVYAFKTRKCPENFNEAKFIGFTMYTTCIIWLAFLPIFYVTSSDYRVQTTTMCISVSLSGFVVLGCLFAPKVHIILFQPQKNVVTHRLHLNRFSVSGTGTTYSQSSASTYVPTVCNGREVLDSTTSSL
Chain of Metabotropic glutamate receptor 2 (Homo sapiens), Q14416 [Y787A] (Q14416 whole entry Y787A): as the sequence (Q14416 whole entry) above, with Y787A counted along it
Chain of Metabotropic glutamate receptor 2 (Homo sapiens), Q14416 [R720A] (Q14416 whole entry R720A): as the sequence (Q14416 whole entry) above, with R720A counted along it

O=C(Nc1cccc(-c2ccn3c(CC4CC4)nnc3c2C(F)(F)F)c1)c1ccc(S(=O)(=O)F)cc1
inhibition [1]: inactive | K [2]: 2.1 ×10⁴ /M/s | Activity [3]: inactive | EC50 [4]: 158 nM | Ki [5]: 166 nM | TIME [6]: 0.3 h | Activity [7]: inactive | Activity [8]: inactive | Activity [9]: inactive | Activity [10]: inactive | Activity [11]: inactive | inhibition [12]: inactive | K [13]: 0.00091 s⁻¹ | Ki [14]: 112 nM | inhibition [15]: inactive | Activity [16]: inactive | inhibition [17]: inactive | inhibition [18]: inactive

O=C(NCc1ccc(-c2ccn3c(CC4CC4)nnc3c2C(F)(F)F)cc1)c1ccc(S(=O)(=O)F)cc1
K [2]: 2.2 ×10⁵ /M/s | EC50 [4]: 15.1 nM | Ki [5]: 4.17 nM | TIME [6]: 0.483 h | inhibition [12]: inactive | K [13]: 0.00057 s⁻¹ | Ki [14]: 5.75 nM

FC(F)(F)c1c(CN2CCC(c3ccccc3)CC2)ccn2c(CC3CC3)nnc12
inhibition (Homo sapiens [19]): inactive | inhibition (Homo sapiens [20]): inactive

O=C(Nc1ccc(-c2ccn3c(CC4CC4)nnc3c2C(F)(F)F)cc1)c1ccc(S(=O)(=O)F)cc1
K [2]: 3.2 ×10³ /M/s | EC50 [4]: 158 nM | Ki [5]: 6.17 nM | EC50 [21]: 178 nM | Activity [22]: Active | inhibition (Homo sapiens [23]): inactive | inhibition (Homo sapiens [19]): Active | Activity [24]: Active | inhibition [12]: Active | inhibition [25]: inactive | inhibition [26]: Active | pKi [27]: 6.45 | Ki [14]: 61.7 nM | EC50 [28]: 1260 nM | inhibition [29]: Active | Ratio EC50 [30]: 7 | Ratio Ki [31]: 10 | inhibition (Homo sapiens [20]): Active | Ki [32]: 174 nM
